Key:
Assay type in all cases: functional
[1] = tested on: HeLa; assay: Growth inhibition of human HeLa cells after 48 hrs by SRB assay
Method in brief: (§1)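 Cells maintained in RPMI 1640 with 5% heat-inactivated fetal calf serum and 2 mM L-glutamine at 37 °C, 5% CO₂, humidified air. Exponentially growing cells trypsinized and resuspended in medium containing penicillin G (100 units/mL) and streptomycin (0.1 mg/mL). Single-cell suspensions with >97% viability by trypan blue exclusion counted, diluted and seeded into 96-well plates.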

[2] = tested on: SW1573; assay: Growth inhibition of human SW1573 cells after 48 hrs by SRB assay; settings: SW1573, 48 h; method in brief: as §1
[3] = tested on: WiDr; assay: Growth inhibition of human WiDr cells after 48 hrs by SRB assay; method in brief: as §1
[4] = Growth inhibition of human HBL100 cells after 48 hrs by SRB assay; settings: HBL-100, 48 h; method in brief: as §1

## CC1C2=C(OC1(C)C)c1cccc(O)c1C(=O)C2=O (configuration not stated)
[1]
  GI50: 1800 nM
[2]
  GI50: 480 nM
[3]
  GI50: 16 µM
[4]
  GI50: 340 nM

## CC1C2=C(OC1(C)C)c1c(O)cccc1C(=O)C2=O (configuration not stated)
[1]
  GI50: 900 nM
[2]
  GI50: 1300 nM
[3]
  GI50: 2.1 µM
[4]
  GI50: 2000 nM

## CC1OC2=C(C(=O)C(=O)c3c(O)cccc32)C1(C)C (configuration not stated)
[1]
  GI50: 1900 nM
[2]
  GI50: 990 nM
[3]
  GI50: 5.2 µM
[4]
  GI50: 540 nM

## C=C(C)C1CC2=C(O1)c1c(O)cccc1C(=O)C2=O (configuration not stated)
[1]
  GI50: 3000 nM
[2]
  GI50: 2700 nM
[3]
  GI50: 26 µM
[4]
  GI50: 3000 nM

## CC1OC2=C(C(=O)C(=O)c3cccc(O)c32)C1(C)C (configuration not stated)
[1]
  GI50: 1900 nM
[2]
  GI50: 2400 nM
[3]
  GI50: 19 µM
[4]
  GI50: 2200 nM

## CC1(C)C2=C(OC1CI)c1cccc(O)c1C(=O)C2=O (configuration not stated)
[1]
  GI50: 1500 nM
[2]
  GI50: 800 nM
[3]
  GI50: 1.9 µM
[4]
  GI50: 460 nM

## CC1(C)C2=C(OC1CI)c1c(O)cccc1C(=O)C2=O (configuration not stated)
[1]
  GI50: 1600 nM
[2]
  GI50: 1600 nM
[3]
  GI50: 1.8 µM
[4]
  GI50: 1800 nM

## C=C(C)C1CC2=C(O1)c1cccc(O)c1C(=O)C2=O (configuration not stated) [LANTALUCRATIN B]
[1]
  GI50: 210 nM
[2]
  GI50: 1000 nM
[3]
  GI50: 2.2 µM
[4]
  GI50: 460 nM

Reference: ChEMBL document CHEMBL3232878, “QSAR on antiproliferative naphthoquinones based on a conformation-independent approach” (2014)
